Measured values as given in ChEMBL document CHEMBL5365541, “Designing peptide amphiphiles as novel antibacterials and antibiotic adjuvants against gram-negative bacteria” (Bioorg Med Chem, 2023).
Converted amounts (≈) assume the structure as drawn. The source made the active and inactive calls. The rule behind the calls is not given here. Starred links: 1 amine or outer side, 2 acyl side, 3 side chain; linkers in the order of their positions; H or OH if unused. Non-standard residues stand in square brackets, D forms with d. Residues, ends and D or L forms follow the SMILES beside them. X1 = CCCCCCCCCCCCCCCCN([C@@H](CCCCN)C(=O)[*:2])[*:1]; X2 = CCCCCCCCCCCCCCCCN([C@@H](C)C(=O)[*:2])[*:1]

Experiments:
[1] = test system: Escherichia coli; test: Synergistic antibacterial activity against Escherichia coli K12 incubated for 20 to 24 hrs in presence of vancomycin by checkerboard broth microdilution assay; type: functional; conditions: time 20-24 hrs
Method in brief: (§1)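 Checkerboard broth microdilution. E. coli K12 or A. baumannii clinical isolate grown to mid-log (OD ~0.8) and diluted to ~10^5 CFU/mL in MHB. Two-fold dilutions of rifampicin or vancomycin run across the plate against two-fold PA dilutions down it. Incubated 20–24 h at 37 °C, OD read at 470 nm. FICi calculated from the combination MICs.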

[2] = Retention time of the compound by RP-HPLC analysis; type: physicochemical
Method in brief: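 Reverse-phase HPLC, linear gradient 0–100% acetonitrile in water with 0.1% TFA over 20 min; retention time recorded.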

[3] = test system: Acinetobacter baumannii; test: Antibacterial activity against Acinetobacter baumannii incubated for 20 to 24 hrs by broth microdilution method; type: functional; conditions: time 20-24 hrs
Method in brief: (§2)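 Broth microdilution: colonies suspended directly to 1.5×10^8 CFU/mL (0.5 McFarland), then diluted in Mueller–Hinton broth to ~10^5 CFU/mL final. PA stock 1 mg/mL in water, pH 7, serially diluted in MHB. Plates incubated 20–24 h at 37 °C. MIC = lowest concentration inhibiting growth, read as OD600 with optional 1% TTC staining. Triplicate.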

[4] = test system: Escherichia coli; test: Antibacterial activity against Escherichia coli K12 incubated for 20 to 24 hrs by broth microdilution method; type: functional; conditions: time 20-24 hrs; method in brief: as §2
[5] = test system: Staphylococcus aureus; test: Antibacterial activity against methicillin-resistant Staphylococcus aureus JE2 incubated for 20 to 24 hrs by broth microdilution method; type: functional; conditions: time 20-24 hrs
Method in brief: (§3)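 Broth microdilution in MHB: direct colony suspension at 0.5 McFarland diluted to ~10^5 CFU/mL final; peptide stock 1 mg/mL in water at pH 7, serially diluted. Incubated 20-24 h at 37 °C; MIC taken as the lowest concentration inhibiting growth (OD 600 nm, 1% TTC stain); triplicate; vancomycin and gentamicin as positive controls.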

[6] = test system: Staphylococcus aureus; test: Antibacterial activity against methicillin-resistant Staphylococcus aureus 13C incubated for 20 to 24 hrs by broth microdilution method; type: functional; conditions: time 20-24 hrs; method in brief: as §3
[7] = test system: Escherichia coli; test: Synergistic antibacterial activity against Escherichia coli K12 assessed as fractional inhibitory concentration index incubated for 20 to 24 hrs in presence of vancomycin by checkerboard broth microdilution assay; type: functional; conditions: time 20-24 hrs; method in brief: as §1
[8] = test system: Acinetobacter baumannii; test: Synergistic antibacterial activity against Acinetobacter baumannii assessed as fractional inhibitory concentration index incubated for 20 to 24 hrs in presence of vancomycin by checkerboard broth microdilution assay; type: functional; conditions: time 20-24 hrs; method in brief: as §1
[9] = test system: Cell membrane; test: Induction of inner membrane permeability in Escherichia coli K12 at 2 times FICI in presence of vancomycin by propidium iodide staining based spectrofluorometry; type: subcellular; conditions: dose 2.0 µg/ml
Method in brief: (§4)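 E. coli K12 grown in MHB to mid-log, washed twice in PBS, and diluted to 10^6 CFU/mL in 5 mM HEPES + glucose. Cells preincubated with […] at least 15 min at 37 °C. Then treated with agent at 1/8, 1× or 2× MIC, or with PA–vancomycin 1:1. Fluorescence read at ex 535 / em 615 nm. Polymyxin B as positive control; untreated cells as negative control.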

[10] = test system: Cell membrane; test: Induction of inner membrane permeability in Escherichia coli K12 at 4 ug/mL by propidium iodide staining based spectrofluorometry; type: subcellular; conditions: dose 4.0 µg/ml; method in brief: as §4
[11] = test system: Cell membrane; test: Induction of inner membrane permeability in Escherichia coli K12 by propidium iodide staining based spectrofluorometry; type: subcellular; conditions: dose 4-64 µg/ml; method in brief: as §4
[12] = test system: Cell membrane; test: Induction of inner membrane permeability in Escherichia coli K12 at FICI in presence of vancomycin by propidium iodide staining based spectrofluorometry; type: subcellular; conditions: dose 4.0 µg/ml; method in brief: as §4
[13] = test system: Staphylococcus aureus; test: Antibacterial activity against methicillin resistant Staphylococcus aureus JE2 assessed as fold increase in MIC after 21 days in presence of vancomycin by broth microdilution method relative to MIC before 21 days; type: functional; conditions: time 21 day
[14] = test system: Staphylococcus aureus; test: Antibacterial activity against methicillin resistant Staphylococcus aureus JE2 assessed as fold increase in MIC after 21 days by broth microdilution method relative to MIC before 21 days; type: functional; conditions: time 21 day
[15] = test system: HEK293; test: Cytotoxicity against HEK293 cells assessed as reduction in cell viability at 64 to 256 ug/ml incubated for 24 hrs by XTT assay; type: toxicity, cell-based; conditions: human, hek293, 24 h, dose 64-256 µg/ml
Method in brief: (§5)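 HEK-293 cells, passages 3–8, seeded at 5×10^4 per well and preincubated 24 h at 37 °C, 5% CO2. Medium replaced with serially diluted PA, final 8–256 µg/mL, for 24 h, in triplicate. XTT reagent (0.5 mg/mL) added for 4 h at 37 °C, then absorbance read at 600 nm.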

[16] = Hemolytic activity in human red blood cells assessed as hemolysis at 8 ug/ml incubated for 60 min relative to control; type: toxicity, cell-based, Erythrocyte; conditions: at 8 µg/mL, read-out: Activity
Method in brief: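 Washed human RBCs at 0.25×10^8 cells/mL final in PBS, mixed with PA (stocks 16–1024 µg/mL, equal volume). Shaken 10 min, then incubated 60 min at 37 °C, 5% CO2. Cells pelleted at 1000 × g; supernatant hemoglobin read at OD405. 5% Triton X-100 taken as 100% hemolysis; water as negative control.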

[17] = Self assembly property of the compound assessed as zeta potential at 250 ug/mL at pH 7 measured after 2 hrs; type: physicochemical; conditions: pH 7, 2 h, dose 250 µg/ml
Method in brief: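 Peptide self-assembled at 1 mg/mL, pH 7, annealed 2 h at 80 °C, and aged overnight. Diluted to 250 µg/mL in water; zeta potential measured at 25 °C.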

[18] = Self assembly property of the compound assessed as formation of micelles at 1 mg/ml incubated overnight by transmission electron microscopy; type: physicochemical
Method in brief: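 Samples were dissolved at 2 mM in water, pH 7, and left at room temperature overnight. Applied to copper grids for 5 min, blotted, and negatively stained with NanoVan for 30 s. Imaged by TEM at 120 kV.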

[19] = test system: Escherichia coli; test: Synergistic antibacterial activity against Escherichia coli K12 assessed as potentiation of vancomycin-induced antibacterial activity by measuring fold increase in vancomycin MIC incubated for 20 to 24 hrs by checkerboard broth microdilution assay relative to vancomycin alone; type: functional; conditions: time 20-24 hrs; method in brief: as §1
[20] = test system: Escherichia coli; test: Synergistic antibacterial activity against Escherichia coli K12 assessed as potentiation of vancomycin-induced antibacterial activity by vancomycin MIC incubated for 20 to 24 hrs by checkerboard broth microdilution assay; type: functional; conditions: time 20-24 hrs; method in brief: as §1
[21] = Cytotoxicity against HEK293 cells assessed as cell viability up to 64 ug/ml incubated for 24 hrs by XTT assay relative to control; type: toxicity, cell-based; conditions: human, up to 64 µg/mL, read-out: Activity; method in brief: as §5
[22] = test system: Escherichia coli; test: Ratio of MIC for Escherichia coli K12 at pH 5.5 to MIC for Escherichia coli K12 at pH 7.0
[23] = test system: Staphylococcus aureus; test: Ratio of MIC for methicillin-resistant Staphylococcus aureus JE2 at pH 5.5 to MIC for methicillin-resistant Staphylococcus aureus JE2 at pH 7.0
[24] = test system: Staphylococcus aureus; test: Antibacterial activity against methicillin-resistant Staphylococcus aureus LAC incubated for 20 to 24 hrs by broth microdilution method; type: functional; conditions: time 20-24 hrs; method in brief: as §3
[25] = test system: Escherichia coli; test: Synergistic antibacterial activity against Escherichia coli K12 assessed as fractional inhibitory concentration index incubated for 20 to 24 hrs in presence of rifampicin by checkerboard broth microdilution assay; type: functional; conditions: time 20-24 hrs; method in brief: as §1
[26] = test system: Acinetobacter baumannii; test: Synergistic antibacterial activity against Acinetobacter baumannii assessed as fractional inhibitory concentration index incubated for 20 to 24 hrs in presence of rifampicin by checkerboard broth microdilution assay; type: functional; conditions: time 20-24 hrs; method in brief: as §1
[27] = test system: Cell membrane; test: Induction of inner membrane permeability in Escherichia coli K12 at 8 to 16 ug/mL by propidium iodide staining based spectrofluorometry; type: subcellular; conditions: dose 8-16 µg/ml; method in brief: as §4
[28] = test system: Staphylococcus aureus; test: Antibacterial activity against methicillin resistant Staphylococcus aureus JE2 assessed as fold increase in MIC after 5 days by broth microdilution method relative to MIC before 5 days; type: functional; conditions: time 5 day
[29] = test system: Escherichia coli; test: Synergistic antibacterial activity against Escherichia coli K12 assessed as potentiation of rifampicin-induced antibacterial activity by measuring fold increase in rifampicin MIC incubated for 20 to 24 hrs by checkerboard broth microdilution assay relative to rifampicin alone; type: functional; conditions: time 20-24 hrs; method in brief: as §1
[30] = test system: Acinetobacter baumannii; test: Synergistic antibacterial activity against Acinetobacter baumannii assessed as potentiation of rifampicin-induced antibacterial activity by measuring fold increase in rifampicin MIC incubated for 20 to 24 hrs by checkerboard broth microdilution assay relative to rifampicin alone; type: functional; conditions: time 20-24 hrs; method in brief: as §1
[31] = test system: Cell membrane; test: Induction of inner membrane permeability in Escherichia coli K12 assessed as shift in bacterial zeta potential at 80 ug/ml measured after 1 hr; type: subcellular; conditions: dose 80.0 µg/ml
[32] = test system: Cell membrane; test: Induction of inner membrane permeability in methicillin-resistant Staphylococcus aureus JE2 assessed as shift in bacterial zeta potential at 80 ug/ml measured after 1 hr; type: subcellular; conditions: dose 80.0 µg/ml
Method in brief: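 Mid-log MRSA JE2 from MHB (OD ~0.8) washed and resuspended in PBS at 5×10^7 CFU/mL, exposed to peptide at 10 × MIC for 1 h, then zeta potential measured at 25 °C; untreated cells as negative control, daptomycin and polymyxin B as reference drugs.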

CCCCCCCCCCCCCCCCN[C@@H](CCCCN)C(=O)N[C@@H](Cc1c[nH]cn1)C(=O)N[C@@H](CCCCN)C(=O)N[C@@H](Cc1c[nH]cn1)C(=O)N[C@@H](CCCCN)C(=O)O (H-[X1]HKHK-OH)
MIC [1]: 4 µg/mL | Retention_time [2]: 13.4 min | MIC [3]: 64 µg/mL (≈ 71 µM) | MIC [4]: 32 µg/mL (≈ 35.5 µM) | MIC [5]: 64 µg/mL (≈ 71 µM) | MIC [6]: 32 µg/mL (≈ 35.5 µM) | fractional inhibitory concentration index (FICI) [7]: 0.15 | fractional inhibitory concentration index (FICI) [8]: 1 | Activity [9]: Active | Activity [10]: Active | Activity [11]: Dose-Dependent Effect | Activity [12]: Active | fold change (FC) [13]: 8 | fold change (FC) [14]: 8 | Activity [15]: Non-Toxic | hemolysis at 1 h, 8 ug/ml [16]: 28.2% | Activity [17]: 15.8 mV | Activity [18]: Active | fold change (FC) [19]: 32 | MIC [20]: 4 µg/mL | viability at 24 h [21]: 100% | Ratio [22]: > 1 | Ratio [23]: > 1

CCCCCCCCCCCCCCCCN[C@@H](C)C(=O)N[C@@H](C)C(=O)N[C@@H](C)C(=O)N[C@@H](CCCCN)C(=O)N[C@@H](CCCNC(=N)N)C(=O)N[C@@H](CCCCN)C(=O)N[C@@H](CCCNC(=N)N)C(=O)O (H-[X2]AAKRKR-OH)
Retention_time [2]: 14.3 min | MIC [3]: 4 µg/mL (≈ 3.9 µM) | MIC [4]: 8 µg/mL (≈ 7.81 µM) | MIC [5]: 8 µg/mL (≈ 7.81 µM) | MIC [6]: 8 µg/mL (≈ 7.81 µM) | MIC [24]: 8 µg/mL (≈ 7.81 µM) | fractional inhibitory concentration index (FICI) [25]: 0.62 | fractional inhibitory concentration index (FICI) [26]: 0.75 | Activity [10]: inactive | Activity [27]: Active | fold change (FC) [28]: 2 | Activity [15]: Non-Toxic | hemolysis at 1 h, 8 ug/ml [16]: 33.3% | Activity [17]: 10.8 mV | Activity [18]: Active | fold change (FC) [29]: 8 | fold change (FC) [30]: 2 | Activity [31]: Active | Activity [32]: Active | viability at 24 h [21]: 100%
